Source: PubChem BioAssay (Sanford-Burnham Center for Chemical Genomics)
This is a sample that favours compounds with a hit; in the whole collection about 2.5% have one here.
SENP1 inh = inhibitors of human SENP1 SUMO protease catalytic domain; Q9P0U3; recombinant SENP1 catalytic domain, CyPet-SUMO1-YPet FRET cleavage; inhibition, % at 10 µM; 0.21% of 360,000 active; AID 624204;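 active means inhibition at least 30% at 10 µM, raw YFP signal under a set limit, fluorescence ratio 0.5 to 1.5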;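 further: 0% = enzyme with DMSO and 100% = no enzyme wells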
Target sequence (Q9P0U3 419-644 limits assumed): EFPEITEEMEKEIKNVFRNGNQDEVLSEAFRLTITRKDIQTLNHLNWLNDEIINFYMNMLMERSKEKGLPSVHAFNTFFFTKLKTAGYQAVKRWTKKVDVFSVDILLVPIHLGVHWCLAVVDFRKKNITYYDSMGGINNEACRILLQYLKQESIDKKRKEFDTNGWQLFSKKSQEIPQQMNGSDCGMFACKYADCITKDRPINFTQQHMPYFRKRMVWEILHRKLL
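Material – human SENP1 catalytic domain · Input – SENP1 enzyme, 20 pM final · Compound dosing – single concentration of 10 µM compound, 0.5% DMSO final · Timing – enzyme reaction for 50 min at room temperature, dark · Measured by – FRET fluorescence in CFP and YFP emission channels · Control set – no-enzyme wells low, DMSO-plus-enzyme wells high control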
SENP6 block = blocks the human protease SENP6. 1.8% of 330,000 active. AID 2599. Recombinant SENP6 catalytic domain, aminoluciferin luminescence. inhibition, % at 10 µM;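 active means inhibition above about 50% at the single tested dose, limit read from the data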;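 further: plate controls were DMSO wells with enzyme for no effect and DMSO wells lacking enzyme for full effect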
SENP8 block-1 = inhibitors of human SENP8 protease | 1.2% of 330,000 active | AID 2540 | inhibition, % at 10 µM | purified SENP8, Z-RLRGG-aminoluciferin cleavage, luminescence | Q96LD8; in the data active means inhibition above about 50%
Target sequence (Q96LD8 whole entry, looked up): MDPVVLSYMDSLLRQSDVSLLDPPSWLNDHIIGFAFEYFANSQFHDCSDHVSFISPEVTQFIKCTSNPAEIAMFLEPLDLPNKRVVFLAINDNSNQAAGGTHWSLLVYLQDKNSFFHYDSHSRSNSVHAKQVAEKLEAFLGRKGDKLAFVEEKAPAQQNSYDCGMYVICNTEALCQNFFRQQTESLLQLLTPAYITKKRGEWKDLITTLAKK
SENP7 block = inhibitors of human SENP7 protease; Q9BQF6; recombinant SENP7, Z-RLRGG-aminoluciferin luminescence, 40 min; inhibition, % at 5 µM; 1.5% of 330,000 active;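 active means inhibition above about 50% at the single test dose, limit read from the data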;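 further: plate controls were DMSO with enzyme for no effect and no enzyme buffer wells for full effect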
SENP8 block-2 = SENP8 (human) protease inhibition. Q96LD8. 0.64% of 360,000 active. recombinant SENP8, Nedd8 substrate fluorescence. inhibition, % at 20 µM; in the data active means inhibition mostly above about 40%, no sharp cut-off; inactive means mostly below about 27%
SENP8 confirm = confirmation of human SENP8 protease inhibitors | AID 488912 | inhibition, % at 12.5 µM | shares compounds with SENP7 block | 40% of 6,200 active | Recombinant SENP8, Z-RLRGG-aminoluciferin luminescence, 60 min;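 active means mean inhibition across replicates above about 50%, limit read from the data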
SENP6 confirm = human SENP6 inhibition, confirmed. shares compounds with SENP7 block. inhibition, % at 12.5 µM. recombinant SENP6, Z-RLRGG-aminoluciferin luminescence. 58% of 6,200 active
SENP7 confirm = confirmation of human SENP7 protease inhibitors; shares compounds with SENP7 block; recombinant SENP7, Z-RLRGG-aminoluciferin luminescence, 40 min; inhibition, % at 12.5 µM; 69% of 6,200 active
Casp3 select = caspase-3 inhibition (SENP selectivity assay); shares compounds with SENP7 block; purified caspase-3, Z-DEVD-aminoluciferin luminescence, 60 min; inhibition, % at 12.5 µM; 60% of 6,200 active;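 active means mean inhibition above about 50%, limit read from the data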;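 further: plate controls were enzyme with DMSO for no effect and wells without caspase-3 for full effect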
Target sequence (P42574 28-227 limits assumed): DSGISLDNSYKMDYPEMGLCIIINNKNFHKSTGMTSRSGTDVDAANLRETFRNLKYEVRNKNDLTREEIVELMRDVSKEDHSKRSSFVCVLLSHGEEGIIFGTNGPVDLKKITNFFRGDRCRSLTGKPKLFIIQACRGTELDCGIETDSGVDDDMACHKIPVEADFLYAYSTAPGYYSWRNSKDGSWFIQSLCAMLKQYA
SENP luc ctr = luminescence interference (SENP counter-screen). Pre-incubated SENP8/Z-RLRGG-aminoluciferin, luciferase luminescence interference. AID 488919. shares compounds with SENP7 block. 39% of 6,200 active. inhibition, % at 12.5 µM;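 active means mean inhibition above about 50% when retested at one dose, limit read from the data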;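 further: plate controls were DMSO wells with completed reaction for no effect and substrate without enzyme for full effect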
Numbers without * were called inactive; i = inactive; / = no result given.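 How the source made its calls, unless noted: active means mean inhibition above about 50% in the one-dose retest (limit read from the data); inactive means the rest.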

SMILES	SENP1 inh	SENP6 block	SENP8 block-1	SENP7 block	SENP8 block-2	SENP8 confirm	SENP6 confirm	SENP7 confirm	Casp3 select	SENP luc ctr
O=C(/C=C/c1ccc2c(c1)OCO2)c1ccccn1	-93.2	75.0*	72.9*	71.0*	-0.3	92.1*	89.4*	94.7*	69.3*	67.7*
COc1ccc(NCc2ccc3c(c2)OCO3)cc1Cl	0.5	10.5	-2.9	0.6	9.5	/	/	/	/	/
CC1=NN(c2ccccc2)C(=O)/C1=C/c1ccc(-c2ccc(C)c(C(=O)O)c2)o1	/	17.7	12.1	2.8	/	/	/	/	/	/
CCOC(=O)c1nn(-c2ccccc2C)c(=O)cc1OCC(=O)N1CCN(c2ccccc2)CC1	2.7	0.6	-3.7	-2.5	10.5	/	/	/	/	/
CC(Sc1nc(N)cc(N)n1)C(=O)NCCC1=CCCCC1 (stereo not given)	-2.5	-3.6	-2.9	1.0	-5.0	/	/	/	/	/
COc1ccc(-n2nc3ccc(N)cc3n2)cc1	-42.5	/	/	/	i	/	/	/	/	/
CCc1nnc(NC(=O)c2cc(-c3ccccc3)nn2-c2ccccc2)s1	0.6	-19.2	-0.4	99.3*	3.4	-19.8	-12.0	-15.4	0.7	-6.6
O=C(CCNC(=O)c1ccccc1Cl)Nc1nc(-c2ccccc2Cl)cs1	-2.1	-7.9	-8.1	-5.0	2.0	/	/	/	/	/
COn1c(-c2ccccc2)nc2ccc(Cl)cc21	1.6	54.4*	21.9	23.5	-22.0	39.0	38.7	71.7*	39.3	43.8
O=C(Cn1ncc(Cl)c(Cl)c1=O)c1ccc2c(c1)OCCO2	0.6	55.5*	40.9	23.4	-2.7	14.8	40.4	48.5	20.5	8.8
O=C(Nc1ccccc1)Nc1cccc2ccccc12	3.5	23.1	4.9	23.6	-57.3	/	/	/	/	/
CCc1ccc(NC(=O)Nc2cccc(OC)c2)cc1	1.0	1.5	52.7*	56.4*	9.7	21.1	50.7*	81.6*	47.7	58.8*
Cc1cc2c(cc1C)CN(c1ccccc1)C2	4.3	59.0*	56.7*	42.7	21.8	50.9*	38.7	79.4*	79.1*	69.7*
Cc1cc(C(=O)Nc2cc(C(C)(C)C)on2)c(C)o1	-0.7	72.8*	64.4*	70.6*	1.8	15.0	25.4	43.6	51.1*	11.4
O=C(/C=C/c1ccco1)Nc1cc(Cl)ccc1C(=O)O	-1.3	73.1*	55.6*	7.0	-43.9	71.7*	71.1*	88.5*	70.2*	75.2*
CCC[C@H]1CN(c2ccc(Br)cc2)C(=O)[C@@H]1CC(=O)NC	1.8	/	/	/	8.8	/	/	/	/	/
O=C1N=c2ccccc2=C1c1sc(NS(=O)(=O)c2ccccc2)nc1O	-4.6	31.0	-39.0	10.3	17.2	/	/	/	/	/
O=C(Nc1ccccc1)c1cc2ccccc2o1	0.0	97.0*	94.7*	97.7*	24.5	95.7*	98.1*	102.5*	97.3*	97.6*
O=C(NCc1ccco1)c1cc(-c2ccc3c(c2)OCO3)on1	1.7	-14.2	-5.6	53.4*	-23.8	-1.3	-5.7	22.5	18.9	-2.2
Cc1ccc(-c2cc(-c3ccccc3)nc(N/N=C/c3cccnc3)n2)cc1	-6.4	-7.1	-8.6	-6.4	-202.7	/	/	/	/	/
COc1ccccc1/C=C/c1ccc2cccc(O)c2n1	-5.3	80.7*	50.7*	29.1	-113.1	5.6	72.2*	91.6*	56.6*	37.3
Cc1ccc(NC(=O)C(=O)NCCN2CCN(S(C)(=O)=O)CC2)cc1C	0.5	7.8	7.2	4.9	1.1	/	/	/	/	/
CCOc1cccc(/C=C/c2ccc3cccc(O)c3n2)c1O	7.7	48.3	54.9*	63.9*	-75.5	0.0	59.4*	85.2*	/	17.3
Cc1ccc(N=Nc2c(=O)[nH]n3c(=O)cc(C)[nH]c23)cc1	0.2	75.9*	53.5*	43.5	37.0	-15.8	17.5	59.7*	61.4*	44.8
Cc1cc(C(=O)CSc2nnc3ccccn23)c(C)n1-c1ccccc1	-1.5	62.2*	37.4	52.4*	6.0	34.9	35.9	78.6*	79.0*	60.8*
SMILES	SENP1 inh	SENP6 block	SENP8 block-1	SENP7 block	SENP8 block-2	SENP8 confirm	SENP6 confirm	SENP7 confirm	Casp3 select	SENP luc ctr
CC1=NN(c2ccc([N+](=O)[O-])cc2)C(c2ccccc2)C1 (stereo not given)	-64.4	-0.8	-2.9	6.6	20.0	/	/	/	/	/
Cc1ccc(-c2nnc(-c3ccccc3)o2)cc1Br	-2.6	58.7*	27.7	74.9*	4.1	19.7	18.6	24.3	40.9	8.6
Cc1cccnc1Nc1nc(-c2ccc(O)cc2O)cs1	-0.8	68.5*	56.4*	27.2	10.6	81.3*	81.1*	92.5*	25.1	45.2
CCc1ccc(C(=O)/C=C/c2cnn(C)c2C)s1	-18.5	53.8*	-15.9	13.1	-130.6	5.6	-14.4	15.4	-6.1	18.9
CCOc1ccc2oc(C(=O)N(CC)CC(=O)Nc3c(F)cccc3F)c(C)c2c1	-9.1	-2.5	-4.9	-5.3	-70.8	/	/	/	/	/
Cc1ccc(-c2nnc(COC(=O)c3ccco3)o2)cc1	-0.7	40.6	14.1	41.0	-1.2	/	/	/	/	/
CCCC(=O)N1c2ccccc2C(=C2SC(C(=O)OC)=C(C(=O)OC)S2)C(=S)C1(C)C	2.1	3.7	5.8	5.4	67.0*	/	/	/	/	/
CC(Nc1cccc2ccccc12)C(=O)N/N=C/c1ccccn1 (stereo not given)	-12.9	81.2*	84.8*	45.4	18.4	-9.2	4.8	-3.7	1.3	3.5
C=CCOC(=O)c1sc(NC(=O)c2ccc(OC)cc2)nc1C	-1.0	-29.9	1.0	68.8*	-125.8	14.4	16.3	25.2	14.9	4.4
O=C(O)c1ccc(Nc2ccc([N+](=O)[O-])c3nonc23)cc1	11.5	84.9*	81.0*	68.3*	32.5	88.8*	85.4*	97.3*	71.8*	82.2*
Cc1ccc(NC(=O)c2ccc([N+](=O)[O-])o2)cc1C	1.4	75.9*	60.7*	87.3*	15.5	80.8*	80.4*	94.1*	78.6*	79.8*
CCC(NCc1cccnc1)c1ccc(OC)c(OC)c1 (stereo not given)	0.3	/	/	/	17.6	/	/	/	/	/
CCOc1ccc(-n2nc3cc(C)c(N)cc3n2)cc1	-67.9	73.3*	45.7	13.2	i	40.3	74.3*	94.1*	37.5	5.9
